From ChEMBL document CHEMBL1125678, “Quinazolineacetic acids and related analogues as aldose reductase inhibitors” (J Med Chem, 1991)

Key:
[1] = biological target: Aldo-keto reductase family 1 member B1 (Bos taurus) (UniProt P16116); test: In vitro inhibition of aldose reductase in partially purified bovine lens preparation at a concentration of 10e -7M.
Summary of the method: (§1)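 Enzyme from bovine lens, partially purified by the cited method with the final chromatographic step omitted. DL-Glyceraldehyde was the substrate. Test compounds were run in duplicate at 1×10⁻⁵, 1×10⁻⁶, 1×10⁻⁷ or 4×10⁻⁸ M. Values are % inhibition of enzymatic activity.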

Rattus norvegicus [2] = test: In vivo inhibition of galactitol accumulation in the sciatic nerve of rats fed 20% galactose for 4 day at 99 mg/kg/day dose; NS = No Significant inhibition of polyol accumulation; assay type: functional, organism-based
Rattus norvegicus [3] = test: In vivo inhibition of galactitol accumulation in the diaphragm of rats fed 20% galactose for 4 day at 99 mg/kg/day dose; NS = No Significant inhibition of polyol accumulation; assay type: functional, organism-based
Summary of the method: (§2)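 Male Sprague-Dawley rats (50–70 g) in groups of six were fed chow with 20% (w/w) galactose. Controls received 20% glucose instead. Test compound was mixed into the diet, and dose was calculated from actual food intake. Rats were killed by decapitation after 4 days. Result is % lowering of tissue galactitol versus galactose-fed controls, as the mean of six animals, compared by Dunnett's multiple comparison.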

[4] = biological target: Aldo-keto reductase family 1 member B1 (Bos taurus) (UniProt P16116); test: In vitro inhibition of aldose reductase in partially purified bovine lens preparation at a concentration of 4*10e -8M.; summary of the method: as §1
[5] = biological target: Aldo-keto reductase family 1 member B1 (Bos taurus) (UniProt P16116); test: in vitro inhibition of aldose reductase in partially purified bovine lens preparation at a concentration of 10e -6M.
Rattus norvegicus [6] = test: (§3) In vivo inhibition of galactitol accumulation in the sciatic nerve of rats fed 20% galactose for 4 day at 95 mg/kg/day dose; NS= No Significant inhibition of polyol accumulation; assay type: functional, organism-based
Rattus norvegicus [7] = test: as §3; assay type: functional, organism-based; remark: listed apart in the source
Rattus norvegicus [8] = test: In vivo inhibition of galactitol accumulation in the diaphragm of rats fed 20% galactose for 4 day at 95 mg/kg/day dose; assay type: functional; summary of the method: as §2
Rattus norvegicus [9] = test: In vivo inhibition of galactitol accumulation in the sciatic nerve of rats fed 20% galactose for 4 day at 95 mg/kg/day dose; assay type: functional
Rattus norvegicus [10] = test: In vivo inhibition of galactitol accumulation in the diaphragm of rats fed 20% galactose for 4 day at 101 mg/kg/day dose; assay type: functional; summary of the method: as §2
Rattus norvegicus [11] = test: In vivo inhibition of galactitol accumulation in the sciatic nerve of rats fed 20% galactose for 4 day at 101 mg/kg/day dose; NS = No Significant inhibition of polyol accumulation; assay type: functional, organism-based; summary of the method: as §2
[12] = biological target: Aldo-keto reductase family 1 member B1 (Bos taurus) (UniProt P16116); test: In vitro inhibition of Aldose reductase in partially purified bovine lens preparation at a concentration of 4*10e -8M.; summary of the method: as §1
[13] = biological target: Aldo-keto reductase family 1 member B1 (Bos taurus) (UniProt P16116); test: In vitro inhibition of Aldose reductase in partially purified bovine lens preparation at a concentration of 10e -7M.; summary of the method: as §1
Rattus norvegicus [14] = test: In vivo inhibition of galactitol accumulation in the diaphragm of rats fed 20% galactose for 4 day at 101 mg/kg/day dose; NS = No Significant inhibition of polyol accumulation; assay type: functional, organism-based; summary of the method: as §2
Rattus norvegicus [15] = test: In vivo inhibition of galactitol accumulation in the diaphragm of rats fed 20% galactose for 4 day at 102 mg/kg/day dose; assay type: functional; summary of the method: as §2
[16] = biological target: Aldo-keto reductase family 1 member B1 (Bos taurus) (UniProt P16116); test: In vitro inhibition of aldose reductase in partially purified bovine lens preparation at a concentration of 10e -5M.; conditions: in the assay text read “10e -6M” for “10e -5M”; summary of the method: as §1
[17] = biological target: Aldo-keto reductase family 1 member B1 (Bos taurus) (UniProt P16116); test: In vitro inhibition of aldose reductase in partially purified bovine lens preparation at a concentration of 10e-6 M.; summary of the method: as §1

Structure (SMILES)	inhibition [1] [%]	inhibition [4] [%]	Lowering (Rattus norvegicus [6])	Lowering (Rattus norvegicus [7])	also measured
Cc1c(C)n(Cc2ccc(Cl)c(Cl)c2)c(=O)n(CC(=O)O)c1=O	39	28	–	–	Lowering (Rattus norvegicus [2]): Not significant; Lowering (Rattus norvegicus [3]): Not significant; inhibition [5]: 83%
O=C(O)Cn1c(=O)c2cc(Br)ccc2n(C(=O)c2ccccc2)c1=O	–	–	Not significant	Not significant	inhibition [5]: 46%
C=CCn1c(=O)n(CC(=O)O)c(=O)c2cc(Br)ccc21	–	–	Not significant	Not significant	inhibition [5]: 31%
O=C(O)CN1C(=O)c2cc(Cl)ccc2N(Cc2ccc(Br)cc2F)[S+]1[O-] (stereo not given)	21	8	Not significant	Not significant	–
O=C(O)Cn1c(=O)c2cc(Cl)ccc2n(Cc2ccc(Cl)c(Cl)c2)c1=O	71	29	–	–	Lowering (Rattus norvegicus [8]): 83%; Lowering (Rattus norvegicus [9]): 72%
O=C(O)Cn1c(=O)n(Cc2ccc(Cl)c(Cl)c2)c(=O)c2c3c(sc21)CCCC3	89	63	–	–	Lowering (Rattus norvegicus [2]): Not significant; Lowering (Rattus norvegicus [3]): Not significant
O=C(O)Cn1c(=O)c2cc([N+](=O)[O-])ccc2n(Cc2ccc(Br)cc2F)c1=O	71	38	Not significant	Not significant	–
O=C(O)Cn1c2ccc([N+](=O)[O-])cc2c(=O)n1Cc1ccc(Br)cc1F	–	–	–	–	Lowering (Rattus norvegicus [10]): 22%; Lowering (Rattus norvegicus [11]): Not significant; inhibition [12]: 36%; inhibition [13]: 60%
O=C(O)Cn1c(=O)c2cccc(F)c2n(Cc2ccc(Br)cc2F)c1=O	77	53	–	–	Lowering (Rattus norvegicus [8]): 70%; Lowering (Rattus norvegicus [9]): 49%
O=C(O)Cn1c2ccc(Cl)cc2c(=O)n1Cc1ccc(Cl)c(Cl)c1	63	34	–	–	Lowering (Rattus norvegicus [11]): Not significant; Lowering (Rattus norvegicus [14]): Not significant
COc1ccc(Cn2c(=O)n(CC(=O)O)c(=O)c3cc(Br)ccc32)cc1	31	11	Not significant	Not significant	–
COc1ccc(Cn2c(=O)n(CC(=O)O)c(=O)c3cc(Br)ccc32)cc1Br	–	32	–	Not significant	Lowering (Rattus norvegicus [15]): 24%
O=C(O)Cn1c(=O)c2ccccc2n(-c2ccccc2)c1=O	–	–	–	–	inhibition [16]: 45%
O=C(O)Cn1c(=O)[nH]c2ccc(Br)cc2c1=O	–	–	–	–	inhibition [16]: 64%
O=C(O)Cn1c(=O)c2ccc(Cl)cc2n(Cc2ccc(Br)cc2F)c1=O	76	55	–	–	Lowering (Rattus norvegicus [8]): 74%; Lowering (Rattus norvegicus [9]): 42%
CCc1nc2ccc(Br)cc2c(=O)n1CC(=O)O	13	–	–	–	inhibition [17]: 57%; Lowering (Rattus norvegicus [11]): Not significant; Lowering (Rattus norvegicus [14]): Not significant
O=C(O)CN1CN(Cc2ccc(Cl)c(Cl)c2)C(=O)c2cc(Cl)ccc21	87	54	–	Not significant	Lowering (Rattus norvegicus [10]): 29%
O=C(O)Cn1c(=O)c2cc(Br)ccc2n(Cc2ccc(F)c(F)c2)c1=O	30	20	–	Not significant	Lowering (Rattus norvegicus [15]): 40%
O=C(O)Cn1c(=O)c2c(Cl)cccc2n(Cc2ccc(Br)cc2F)c1=O	70	33	–	Not significant	Lowering (Rattus norvegicus [8]): 46%
Cn1c(=O)n(CC(=O)O)c(=O)c2cc(Cl)ccc21	–	–	–	–	inhibition [16]: 60%
O=C(O)Cn1c(=O)c2cc(Br)ccc2n(Cc2ccc(C(F)(F)F)cc2)c1=O	–	–	Not significant	Not significant	inhibition [5]: 54%
O=C(O)Cn1c(=O)c2cc(Br)ccc2n(CCc2ccccc2)c1=O	–	–	Not significant	Not significant	inhibition [16]: 34%
